Source: PubChem (several laboratories)
PGE2 EP2 inh: human EP2 receptor antagonists, primary screen, TR-FRET cAMP, C6 glioma cells; Prostaglandin E2 receptor EP2 subtype (Homo sapiens), P43116; C6 glioma cells expressing human EP2; cells stimulated with saturating PGE2; inhibition, % at 25 µM; 260,000 tested, 0.52% active; AID 1422, 2008;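 active means percent inhibition above 40 after rounding to a whole number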;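 further: rat C6 glioma host cells with rolipram phosphodiesterase inhibitor present; the protocol text gives 20 µM as final concentration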
Target sequence (P43116 whole entry, looked up): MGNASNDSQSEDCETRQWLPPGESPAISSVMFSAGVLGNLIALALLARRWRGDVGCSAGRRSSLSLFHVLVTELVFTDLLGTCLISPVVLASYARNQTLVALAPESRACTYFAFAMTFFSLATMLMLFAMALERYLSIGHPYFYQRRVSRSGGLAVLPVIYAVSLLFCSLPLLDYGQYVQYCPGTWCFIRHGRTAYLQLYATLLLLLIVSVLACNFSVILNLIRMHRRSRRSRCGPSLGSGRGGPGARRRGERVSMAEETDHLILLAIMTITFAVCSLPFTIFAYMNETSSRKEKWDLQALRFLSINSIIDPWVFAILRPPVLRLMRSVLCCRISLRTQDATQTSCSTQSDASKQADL
GPR7 antagonist: GPR7 receptor antagonists, primary screen, cell-based, fluorescence, single concentration. Neuropeptides B/W receptor type 1 (Homo sapiens), P48145. GPR7-expressing cells, fluorescence antagonist assay. inhibition, % at 4.4 µM. 290,000 tested, 1.1% active. AID 1861, 2009; in the data active means inhibition above about 16%, passing the limit was not always enough;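 further: cells stimulated with the agonist NPW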
OX1R antag-1: OX1R (HCRTR1) antagonists, primary screen, fluorescence, CHO/OX1R cells, Fluo-8 calcium, orexin A; Fluo-8 calcium fluorescence; inhibition, % at 5 µM; 330,000 tested, 0.43% active; AID 434989, 2010;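 active means inhibition above its plate's threshold, mean inhibition of all tested compounds on the plate plus 3 SD, cut at about 37% in these data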
CHO parental Ca: ATP-evoked calcium signal inhibitors, parental CHO, primary screen, counter-screen for OX1R antagonist project, cell-based, fluorescence, Fluo-8 calcium dye; parental CHO-K1, ATP-induced calcium, Fluo-8 fluorescence; inhibition, % at 5.6 µM; 330,000 tested, 0.63% active; AID 463079, 2010;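 active means inhibition above that plate's mean sample inhibition plus 3 SD, cut at about 26% in these data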
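Measured by: calcium-sensitive Fluo-8 fluorescence / Test system: CHO parental line / Controls: ATP-challenged DMSO wells low, unchallenged DMSO wells high / Measure: % inhibition / Compound: single nominal dose of 5.6 µM per compound / Replicates: single well per compound, no replicates / Reagent: ATP as calcium-mobilizing challenge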
EP2 mod: EP2 receptor modulators, cAMP readout, primary screen, cell-based, HTRF cAMP, PGE2 stimulation; induction, % at 25 µM; EP2-expressing cells, cAMP HTRF FRET, PGE2 co-stimulation; 260,000 tested, 0.83% active; Prostaglandin E2 receptor EP2 subtype (Homo sapiens), P43116; AID 940, 2007;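 active means compounds whose cAMP rise, as percent of the full-agonist control response, exceeds 60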;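 further: rat C6 glioma line stably carrying human EP2 under a CMV promoter; the protocol text gives 20 µM as final concentration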
OX1R antag-2: antagonists of human orexin 1 receptor (OX1R); Orexin/Hypocretin receptor type 1 (Homo sapiens), O43613; OX1R-expressing cells, FRET antagonist read-out; inhibition, % at 6.6 µM; 330,000 tested, 1.8% active; in the data active means inhibition mostly above about 38%, no sharp cut-off; inactive means mostly below about 40%
GPR7 antag conf: GPR7 receptor antagonists, confirmation, cell-based, fluorescence, single concentration; shares compounds with GPR7 antagonist; GPR7-expressing cells, calcium fluorescence antagonist mode; inhibition, % at 4.4 µM; 2,400 tested, 52% active; in the data active means inhibition above about 24%;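 further: stimulated with the GPR7 agonist NPW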
MCHR1 antag: MCHR1 antagonists in cells, counter-screen for GPR7 antagonist project, cell-based, fluorescence, human | shares compounds with GPR7 antagonist | MCHR1-expressing cells, fluorescence antagonist assay | inhibition, % at 4.4 µM | 2,400 tested, 62% active | AID 2148, 2009; in the data active means inhibition above about 22%
Hits are given with their value; 0 = inactive; - = not tested or not shown; ! = not confirmed by another sample. Rows were chosen to be rich in hits. Some 3.7% of all compounds tested hit in one or more screens of this group.

SMILES	PGE2 EP2 inh	GPR7 antagonist	OX1R antag-1	CHO parental Ca	EP2 mod	OX1R antag-2	GPR7 antag conf	MCHR1 antag
CCOC(=O)N1CCN(Cc2cn[nH]c2-c2ccc(-c3ccccc3)cc2)CC1	0	24.7	0	0	0	0	0	0
COC(=O)c1cccc(NC(=O)c2ccc3c(c2)C(=O)N(CC2CCCO2)C3=O)c1 (stereo unspecified)	0	0	0	0	0	0	-	-
CC(C)NS(=O)(=O)c1ccc(CCC(=O)N2CCCCC2)cc1	0	23	0	0	0	0	0	0
Nc1c(C(=O)c2ccc(Cl)cc2)sc2c1c(=O)[nH]c(=O)n2-c1ccccc1	0	0	0	0	0	0	-	-
COc1ccc(C(C)(C)C)cc1NC(=O)COC(=O)C(C)C	0	0	0	0	0	0	-	-
C=CCn1c(SCC(=O)Nc2cc(Cl)ccc2C(=O)O)nc2sc(C)c(C)c2c1=O	-	-	0	0	-	0	-	-
CCOc1nc(-c2ccc(C)cc2)ccc1-c1noc(COC)n1	0	0	0	0	0	0	-	-
COc1ccc(CCNC(=O)CN(Cc2ccc(Cl)cc2)S(C)(=O)=O)cc1	-	25	-	-	-	-	0	0
COc1ccc(OC)c2sc(N(CCN(C)C)C(=O)/C=C/c3cccs3)nc12	-	31.3	0	0	-	0	0	0
COc1ccc(C(=O)NCCc2ccccc2)cc1OC	-	0	0	0	-	0	-	-
CC(=O)N(c1ccccc1)C1CCCC1	0	0	0	0	0	0	-	-
CNC(=S)N1N=C(c2ccc(OC)cc2)CC1c1ccc(N(C)C)cc1 (stereo unspecified)	0	22	0	0	0	0	0	33
Cc1cc(C)c2oc(C(=O)N(Cc3ccccc3)c3ccccn3)cc(=O)c2c1	0	26	0	0	0	0	0	0
CCc1ccc(/C=C/c2c([N+](=O)[O-])c(=O)n(C)c(=O)n2C)cc1	-	0	0	0	-	0	-	-
COc1cc(CCNC(=O)c2ccccc2NC(=O)C2=C(C)OCCS2)cc(OC)c1OC	-	0	0	0	-	0	-	-
CCOC(=O)C1=C(COC(=O)c2sccc2C)NC(=O)NC1C (stereo unspecified)	-	-	0	0	-	0	-	-
Cc1ccc2c(c1)N/C(=C(\C=C(/Cl)[N+](=O)[O-])[N+](=O)[O-])N2	0	0	0	0	0	0	-	-
Cc1ccccc1OCC(O)Cn1c(=N)n(CCN2CCOCC2)c2ccccc21 (stereo unspecified)	0	33!	0	0	0	0	0	26
COC(=O)c1ccc(NC(=S)NCCc2ccccc2)cc1	0	0	0	0	0	0	-	-
Cc1ccccc1-n1ccnc1SCC(=O)NCC1CCCO1 (stereo unspecified)	-	26.4	0	0	-	0	0	0
Cc1cc(C)cc(OCC(=O)NNC(=O)c2cc3ccccc3o2)c1	0	0	0	0	0	0	-	-
COc1ccc(-c2csc3ncnc(N4CCN(c5ccccc5OC)CC4)c23)cc1	-	0	0	0	-	0	-	-
Cc1cc(C)n(C(=O)c2ccc(Cl)c(F)c2F)n1	0	0	0	0	0	0	-	-
CCOc1ccccc1N1CCN(c2ncnc3scc(-c4ccc(OC)cc4)c23)CC1	-	54	0	0	-	0	0	54
CC(C)Oc1ccc(Cc2c(O)nc(NCCCN(C)C)[nH]c2=O)cc1	0	0	0	0	0	0	-	-
SMILES	PGE2 EP2 inh	GPR7 antagonist	OX1R antag-1	CHO parental Ca	EP2 mod	OX1R antag-2	GPR7 antag conf	MCHR1 antag
COC(=O)CC1C(=O)NCCN1C(=S)NC(=O)C(c1ccccc1)c1ccccc1 (stereo unspecified)	0	0	0	0	0	0	-	-
Cc1ccc(CN(CCCn2ccnc2)Cc2cnc(C(C)C)nc2)o1	0	-	-	-	0	-	-	-
COc1cccc(NC(=O)c2nc(S(C)(=O)=O)ncc2Cl)c1	-	33	0	0	-	0	42	33
O=[N+]([O-])c1cccc(-c2nc3ccccc3s/c2=N/O)c1	0	0	0	0	0	0	45	40
CCOc1cc(CNCc2ccccc2)ccc1OCc1ccc(Cl)cc1	-	65.8	69.0	92.1	-	0	56.4	77.8
CC1c2[nH]c3ccccc3c2CCN1S(C)(=O)=O (stereo unspecified)	0	26	0	0	0	0	0	0
Cc1ccc(C(=O)N/N=C\c2ccc([N+](=O)[O-])s2)cn1	0	0	0	0	0	0	-	-
N=c1n(CCN2CCOCC2)c2ccccc2n1CC(O)COc1ccccc1 (stereo unspecified)	0	0	0	0	0	0	-	-
CCOc1ccc(N/C(N)=N/c2nc(C)cc(C)n2)cc1	-	99	58	49	-	0	94	97
CC(C)c1ccc(NC(=O)[C@H](Cc2c[nH]c3ccccc23)NC(=O)[C@@H]2Cc3ccccc3CN2)cc1	-	27.3	0	0	-	0	0	0
COc1ccc(C)cc1N(C(=O)c1ccccc1)c1nc2ccccc2s1	0	0	0	0	0	0	-	-
Cc1cccc(NS(=O)(=O)c2ccc(C(=O)NCC(c3ccccc3)N(C)C)cc2)c1C (stereo unspecified)	-	33	-	-	-	-	47	58
C=CC(=O)NC(NC(=O)C=C)c1ccc(Br)cc1	0	0	0	0	0	0	-	-
CCCCC(=O)Nc1ncc(S(=O)(=O)c2ccc([N+](=O)[O-])cc2)s1	-	35	0	0	-	0	26	25
Cc1ccc2nc(SCC(=O)N3c4ccccc4CC3C)c(C)cc2c1 (stereo unspecified)	0	0	0	0	0	0	-	-
COC(=O)c1ccc(NC(=O)Nc2ccc([N+](=O)[O-])cc2)cc1	-	46.7	37.1	67.3	-	0	70.8	67.3
CN(C)CC(CCC(CN(C)C)C(O)(c1ccccc1)c1ccccc1)C(O)(c1ccccc1)c1ccccc1 (stereo unspecified)	-	53	-	-	-	-	61	68
Cc1c(Cl)ccc2c1NC(=O)[C@]21N[C@@H](Cc2ccccc2)[C@H]2C(=O)N(c3ccc(F)cc3)C(=O)[C@H]21	0	36	0	0	0	0	67	69
N=c1n(CCN2CCCCC2)c2ccccc2n1CC(O)c1cccc(Br)c1 (stereo unspecified)	0	25	0	0	0	0	48	43
COCCOC(=O)c1[nH]c2c(c1C)C(=O)CC(c1ccco1)C2 (stereo unspecified)	0	24	0	0	0	0	0	36
CC(C)C(NC(=O)c1ccccc1)C(=O)NCc1ccccn1 (stereo unspecified)	0	35	0	0	0	0	0	0
COc1ccc(OC)c(N=c2oc3cc(O)ccc3cc2C(N)=O)c1	0	0	0	0	0	0	-	-
